For 97 molecules, activation results are on record in PubChem BioAssay AID504383 (The Scripps Research Institute Molecular Screening Center, 2011).

Values joined by “and” are separate entries in the source; they are usually repeats but may differ in a detail not shown here. Equal entries are not always repeated. In all, about 2,500 compounds went through this assay and about 1,200 (48%) were called active.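 The calls were made as follows: active = mean activation above the low control average plus 3 SD, as set in the primary screen (cut at about 12% in these data); inactive = the rest.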 The set was probably picked from earlier hits. This is one part of the list.

This assay addresses Troponin I, cardiac muscle (Homo sapiens) + Troponin T, cardiac muscle (Homo sapiens) + Troponin C, slow skeletal and cardiac muscles (Homo sapiens) (UniProt P19429+P45379+P63316). Briefly: cardiac RTF calcium sensitivity activators, confirmation, biochemical, IANBD-TnC fluorescence, triplicate (AID 504383).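 Also: 0% = DMSO at 0.472 mM calcium and 100% = DMSO at 2.9 mM calcium.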 The following applies: IANBD-labeled cardiac RTF, Ca2+ sensitivity fluorescence, at 7.2 µM, stronger effect = higher value, tested at EC20 calcium, 0.472 mM. In outline: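 Assay system: labelled regulated thin filaments / Timing: 15 min at 25 °C / Detection: fluorescence intensity of labelled filaments / Measure: fluorescence gain scaled between EC20 and EC100 calcium controls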
For the molecule `CN1Cc2c(c(C#N)c(N)n(C)c2=S)CC1(C)C`, the activation was 4.38% (inactive). In the case of `COc1ccc2c3c([nH]c2c1)C(C)=NCC3` it was 9.9% (inactive). On to `FC(F)(F)c1ccc2c(c1)nnn2C1CCN(Cc2nnnn2Cc2ccccc2)CC1`, for which the activation was 4.26% (inactive). Next, `O=C1NC(=O)N(c2ccc3c(c2)OCO3)C(=O)/C1=C\c1ccc(N2CCCCC2)o1`: -1.01% (inactive).

For the molecule `CCN(CC)c1ccc(/C=C2\C(=O)NC(=S)N(C)C2=O)o1`, the activation is 25.4% (active).

On to `CCN(CC)c1ccc(C=C2C(=O)N(C)C(=S)N(C)C2=O)o1`, for which the activation is 8.61% (inactive). With `CCOc1ccc(N2C(=O)NC(=O)/C(=C\c3ccc(N4CCCCC4)o3)C2=O)cc1`, the activation was 154% (active). In the case of `O=C1NC(=O)N(c2ccc3c(c2)OCO3)C(=O)/C1=C/c1ccc(N2CCCC2)o1`, the activation was 3.64% (inactive). In the case of `CN1C(=O)/C(=C\c2ccc(N3CCCCC3)o2)C(=O)NC1=S` it was 8.33% (inactive); in that of `CN1C(=O)/C(=C/c2ccc(N3CCCCCC3)o2)C(=O)NC1=S`, 39% (active); in that of `COc1cccc2c1C(=O)c1c(O)c3c(c(O)c1C2=O)CC(O)(C(C)=NO)CC3OC1CC(N)C(O)C(C)O1` (configuration not stated), 4.26% (inactive). As to `Nc1ccc2ccc3cccc[n+]3c2c1`, the activation is 11.7% (active). In the case of `Cc1ccc(N2C(=O)NC(=O)/C(=C\c3ccoc3)C2=O)cc1` it was 4.43% (inactive); in that of `CN1CCc2cc3c(c4c2C1Cc1ccccc1-4)OCO3` (configuration not stated), 13.5% (active); in that of `CC1=NCCc2c1[nH]c1cc(O)ccc21`, 5.4% (inactive). In the case of `CCCc1cc(=O)oc2cc(OCC(=O)N3CCC(C(=O)O)(c4ccccc4)CC3)ccc12`, the activation was 10.7% (inactive). Next, `CCCc1cc(=O)oc2cc(OCC(=O)N3C[C@H]4C[C@@H](C3)c3cccc(=O)n3C4)ccc12`: 113% (active); `COc1ccc(N2C(=O)NC(=O)/C(=C\c3cn(C)c4ccccc34)C2=O)cc1`: 3.56% (inactive); `O=C1NC(=O)C(=Cc2cn(CCOc3ccc4c(c3)OCO4)c3ccccc23)C(=O)N1`: 12.6% (active).

Regarding `Cc1ccc(/C=C2/Sc3ccc(C(=O)N4CCC5(CC4)OCCO5)cc3NC2=O)cc1`, the activation is 106% (active). As for `COc1ccc(CC(=O)N2CCN(C)CC2)cc1OC`, the activation was 13.3% (active). Next, `Cc1cc(C=C(C#N)C#N)ccc1N1CCCC1`: 13% (active). Take `Cc1cc(N2CCCC2)ccc1C=C(C#N)C#N`: the activation is 95.7% (active). Next, `N#CC(C#N)=Cc1ccc(C=C(C#N)C#N)cc1`: 1.09% (inactive).

For `Cc1cc(Cl)ccc1C(=O)C1CCCN(C2CCSCC2)C1` (configuration not stated), the activation is 2.78% (inactive). Next, `O=Cc1c(C(=O)O)n(Cc2ccc(Cl)cc2)c2ccccc12`: 7.27% (inactive); `Cc1cc(N(CCCl)CCCl)ccc1C=Cc1ccncn1`: 17.4% (active). Next, `CCCCn1c(O)c(C(=O)/C=C/c2c[nH]c3ccccc23)c(=O)[nH]c1=O`: 14.8% (active); `CCCCn1c(O)c(/C=C/C=Nc2ccccc2)c(=O)[nH]c1=O`: 10% (inactive); `O=[N+]([O-])c1ccc(N2CCCCCC2)c2nonc12`: 31.9% (active). Next, `Cn1c(O)c(/C=C/C=Nc2ccccc2)c(=O)n(C)c1=S`: 21.7% (active); `O=C1NC(=S)SC1=Cc1ccc(N(CCCl)CCCl)cc1`: 0.25% (inactive). With `COC(=O)C1=C(c2cccc(C#N)c2)C[C@@H]2CC[C@H]1N2C(=O)N1CCOCC1`, the activation was 14.3% (active). Next, `CCCCN1C(=O)NC(=O)C2(Cc3ccccc3N3CCOCC32)C1=O` (configuration not stated): 4.27% (inactive); `CC1=C[C@@H]2c3cccc4[nH]cc(c34)C[C@H]2N(C)C1`: 50% (active). For `Nc1c(C(=O)NCC2CCCO2)c2nc3ccccc3nc2n1Cc1ccco1` (configuration not stated), the activation is 1930% (active). In the case of `CN1/C(=C\C=C2C(=O)NC(=S)NC2=O)C(C)(C)c2ccccc21`, the activation was 10.4% (inactive). With `CCOP(=O)(Cc1cc(C#N)oc1C)OCC`, the activation is 7.87% (inactive). Next, `CN1CCN(Cc2cn(C)c3ccccc23)CC1CCO` (configuration not stated): 40.5% (active); `CN1CCC2(CC1)C(C#N)=C(N)NC(S)=C2C#N`: 6.17% (inactive) and 11.4% (inactive). As to `O=C(CN1CCN(c2ccccc2F)CC1)Nc1cccnc1Cl`, the activation was 27.1% (active). Next, `O=C(O)C1=CC2c3ccccc3C1c1ccccc12`: 11.7% (active). Next, `CN(C)P(=O)(CCl)Nc1ccccc1` (configuration not stated): 38.8% (active); `O=[N+]([O-])c1ccc(N2CCCC2)c2ncccc12`: 38.3% (active); `CCCCC(=O)N/N=C/c1c(O)n(CC)c(=S)n(CC)c1=O`: 4.35% (inactive). In the case of `O=c1[nH]c(=S)n(-c2ccc(Br)cc2)c(O)c1C=Nc1ccc(N2CCOCC2)cc1`, the activation was 6.9% (inactive). `O=C1NC(=O)N(Cc2ccccc2)C(=O)/C1=C\N1CCCc2ccccc21`: the activation is 3.9% (inactive). For `Cc1cc(C)c(Cn2c(C(=O)O)c(C=O)c3ccccc32)c(C)c1`, the activation is 10.3% (inactive). On to `COc1ccc(-n2c(O)c(/C=C/C=Nc3ccccc3)c(=O)[nH]c2=O)cc1`, for which the activation was 5.05% (inactive). On to `COCCOC(=O)c1c(N)n(Cc2ccco2)c2nc3ccccc3nc12`, for which the activation was 8.08% (inactive).

On to `CN1CCN(c2ccc3c(c2)S(=O)(=O)c2ccccc2C3=O)CC1`, for which the activation was 2.45% (inactive).

Consider `Cc1ccc(C)c(Cn2c(C(=O)O)c(C=O)c3ccccc32)c1`, for which the activation is 4.27% (inactive). Next, `CCOC(=O)C1CCCN(c2ccc([N+](=O)[O-])c3nonc23)C1` (configuration not stated): 16.5% [scaled from EC20 to saturating calcium] (active); `Cc1ccc(-n2c(O)c(/C=C/C=Nc3ccccc3)c(=O)[nH]c2=O)cc1`: 26.4% (active); `CN1/C(=C\C=C2C(=O)NC(=O)NC2=O)C(C)(C)c2ccccc21`: 9.74% (inactive).

Turning to `O=c1[nH]c(=O)n(Cc2ccc(F)cc2)c(O)c1/C=N/Nc1ccccc1`, the activation is 107% (active). In the case of `CCOCCCn1c(N)c(C(=O)Nc2sc3c(c2C(=O)OC)CCCC3)c2nc3ccccc3nc21` it was 12.7% (active). Take `C[C@]12CCC(=O)C=C1CC[C@@H]1[C@@H]2CC[C@]2(C)C(=O)CC[C@@H]12`: the activation was -0.04% (inactive).

As to `CCn1c(O)c(C=Nc2ccc(N3CCOCC3)cc2)c(=O)n(CC)c1=S`, the activation is 88.4% (active).

Consider `CCN(CC)c1ccc(N=Cc2c(O)n(Cc3ccco3)c(=O)[nH]c2=O)cc1`, for which the activation is 5.39% (inactive). Next, `CCOC(=O)c1ccccc1C(=O)OCC`: 4170% (active). For `Nc1c2c(nc3ccccc13)CCN(Cc1ccccc1)C2`, the activation was 87.8% (active). For `CCCCCCC(=O)N/N=C/c1c(O)n(CCc2ccccc2)c(=O)[nH]c1=O`, the activation was -0.94% (inactive).

In the case of `CCOC(=O)c1cc(CC)sc1/N=C/c1c(O)[nH]c(=S)[nH]c1=O`, the activation was 8.76% (inactive). Next, `CC1(C)OC(c2ccccc2)=C/C(=C/C=C2C(=O)NC(=O)NC2=O)O1`: 6.59% (inactive); `CC(C)c1ccc(N2C(=O)NC(=O)/C(=C/C=C/c3ccco3)C2=O)cc1`: 7.28% (inactive).

Turning to `C=CCn1c(O)c(C=NC2CCN(Cc3ccccc3)CC2)c(=O)[nH]c1=O`, the activation is 6.93% (inactive). Next, `NC(=O)c1c(NC(=O)c2ccc(S(=O)(=O)N(CCCl)CCCl)cc2)sc2c1CCCCC2`: 14.1% (active); `O=C1NC(=O)N(c2cccc(Cl)c2)C(=O)/C1=C\c1ccc(Sc2nc3ccccc3[nH]2)o1`: 11.5% (inactive). In the case of `CC(C)C[C@H]1C(=O)N2CCC[C@H]2[C@]2(O)O[C@](NC(=O)[C@@H]3C=C4c5cccc6[nH]cc(c56)C[C@H]4N(C)C3)(C(C)C)C(=O)N12` it was 8.78% (inactive); in that of `CCC(CO)NC(=O)C1C=C2c3cccc4[nH]cc(c34)CC2N(C)C1` (configuration not stated), 9.84% (inactive). In the case of `C=Cn1ccnc1P(=S)(c1nccn1C=C)c1nccn1C=C` it was 23.4% (active); in that of `COc1ccc(N=Nc2c(O)[nH]c(=S)[nH]c2=O)cc1`, 6.09% (inactive); in that of `CC(C)n1c(=O)c(C=Nc2cccc([N+](=O)[O-])c2)c(O)n(CCc2ccccc2)c1=O`, 19.7% (active). Turning to `CCN(CC)c1ccc(/C=N/c2sc3c(c2C#N)C2CCN3CC2)c(O)c1`, the activation was 7.45% (inactive). In the case of `C#C[C@]1(O)CC[C@H]2[C@@H]3CCC4=Cc5nc6nc7ccccc7n6cc5C[C@]4(C)[C@H]3CC[C@@]21C` it was 6.44% (inactive); in that of `O=c1[nH]c(=O)n(-c2ccccc2)c(O)c1/C=C/C=Nc1ccccc1`, 8.9% (inactive).

Turning to `C[C@]12CCC3C(CC[C@H]4C[C@@H](O)[C@H](O)C[C@]34C)C1CC[C@@H]2O` (some centres not stated), the activation is 24.5% (active).

`O=c1[nH]c(O)c(C=Nc2ccccc2Oc2ccccc2)c(=O)[nH]1`: the activation is 10.2% (inactive). In the case of `CCN(CC)C(=O)c1ccc(NC(=O)COc2ccc([N+](=O)[O-])cc2Cl)cc1` it was 4.48% (inactive); in that of `OC12CCCCC1C(c1ccccc1)NCC2` (configuration not stated), 7.25% (inactive); in that of `N#CC(C#N)=Cc1ccc(-c2ccccc2F)o1`, 45.7% (active).

Consider `COCCNC(=O)c1c(N)n(Cc2ccco2)c2nc3ccccc3nc12`, for which the activation is 16.3% (active). On to `CCN1C[C@]2(CO)CC[C@H](OC)[C@@]34C5C[C@H]6[C@H](OC)C5[C@](O)(C[C@H]6OC)[C@@H](C(OC)C23)[C@@H]14` (some centres not stated), for which the activation was 15.5% (active). For `COC(=O)[C@H]1C[C@@H]1[C@H](NP(=O)(c1ccccc1)c1ccccc1)c1ccccc1`, the activation was -0.05% (inactive).

With `O=c1cc(C(F)(F)F)c2cc3c4c(c2o1)CCCN4CCC3`, the activation was 67.7% (active).

On to `O=c1[nH]c(=O)n(C2CCCCC2)c(O)c1/C=C/C=Nc1ccccc1`, for which the activation was 12.3% (active). In the case of `CN1C[C@H](CO)C=C2c3cccc4[nH]cc(c34)C[C@H]21` it was -3.89% (inactive); in that of `Nc1ccc2nonc2c1[N+](=O)[O-]`, 6.77% (inactive). In the case of `COc1ccc(CN2C(=O)NC(=O)/C(=C/c3ccoc3)C2=O)cc1` it was 10.9% (inactive); in that of `Cc1cc2c(C(F)(F)F)cc(=O)oc2c2c1NCCC2`, 79.4% (active); in that of `Cc1cccc(-n2c(O)c(/C=C/C=Nc3ccccc3)c(=O)[nH]c2=O)c1`, 414% (active). On to `O=c1[nH]c(O)c(/C=C2\C=Nc3ccc(OCc4ccccc4)cc32)c(=O)[nH]1`, for which the activation is 8.62% (inactive). Next, `Cn1c(O)c(/C=C/C=Nc2ccccc2)c(=O)n(C)c1=O`: 9.76% (inactive); `CCC1(C)OC(c2ccccc2)=C/C(=C/C=C2C(=O)NC(=O)NC2=O)O1` (configuration not stated): 32.1% (active); `Cc1cc(Cl)nc(N)n1`: 96.2% (active). Regarding `CNS(=O)(=O)c1ccc(N=Cc2c(O)n(-c3ccccc3)c(=O)[nH]c2=O)cc1`, the activation is 37.6% (active).
